Experimental data from ChEMBL document CHEMBL4433246, “Synthesis and Optimization of Kv7 (KCNQ) Potassium Channel Agonists: The Role of Fluorines in Potency and Selectivity” (ACS Med Chem Lett, 2019).

Assays:
[1] = molecular target: T1, Potassium voltage-gated channel subfamily KQT member 4 (Homo sapiens) (UniProt P56696); experiment: Agonist activity at human Kv7.4 expressed in HEK293 cells assessed as drug concentration that doubles the conductance at voltage leading to 15% channel activation at holding potential of at -80 mV by whole cell patch clamp electrophysiology assay; type: cell-based
T1 sequence (whole entry): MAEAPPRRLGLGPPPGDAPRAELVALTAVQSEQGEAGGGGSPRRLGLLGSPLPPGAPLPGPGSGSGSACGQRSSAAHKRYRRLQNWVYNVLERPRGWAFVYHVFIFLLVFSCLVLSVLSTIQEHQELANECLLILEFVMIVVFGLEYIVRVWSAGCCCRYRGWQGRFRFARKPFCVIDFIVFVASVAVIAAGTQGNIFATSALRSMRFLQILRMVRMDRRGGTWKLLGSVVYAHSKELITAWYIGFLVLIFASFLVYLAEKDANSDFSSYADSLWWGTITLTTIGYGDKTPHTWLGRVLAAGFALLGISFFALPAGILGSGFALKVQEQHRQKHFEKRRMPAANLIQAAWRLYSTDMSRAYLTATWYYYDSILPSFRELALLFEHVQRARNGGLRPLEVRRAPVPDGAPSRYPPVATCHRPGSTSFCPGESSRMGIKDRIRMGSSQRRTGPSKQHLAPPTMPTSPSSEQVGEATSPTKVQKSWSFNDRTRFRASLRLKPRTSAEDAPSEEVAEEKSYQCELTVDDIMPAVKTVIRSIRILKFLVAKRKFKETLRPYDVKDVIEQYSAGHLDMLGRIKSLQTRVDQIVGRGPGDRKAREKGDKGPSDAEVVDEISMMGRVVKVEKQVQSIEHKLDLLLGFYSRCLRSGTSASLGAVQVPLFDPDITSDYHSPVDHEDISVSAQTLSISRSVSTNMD
Procedure, shortened: (§1)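 High-throughput automated electrophysiology on an IonWorks Barracuda platform using HEK293 cells expressing the human channel. Ten-point concentration–response curves were run. EC2x is the agonist concentration that doubles conductance at the voltage giving 15% channel activation. Values come from 2–5 individual assay determinations and are given as mean ± SD. The reference agonist was run in 6–431 repeats.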

[2] = Half life in human liver microsomes; type: ADME, Microsome
Procedure, shortened: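 Stability was measured by incubation with pooled human liver microsomes. Half-life is reported in minutes.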

Homo sapiens = species on record: Homo sapiens; experiment: Selectivity index, ratio of EC2x for human Kv7.4/5 expressed in HEK293 cells to EC2x for EC2x for human Kv7.2/3 expressed in HEK293 cells; type: cell-based
Procedure, shortened: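 Selectivity index calculated as EC2x(Kv7.4/Kv7.5) divided by EC2x(Kv7.2/Kv7.3). Both EC2x values came from IonWorks Barracuda automated electrophysiology in HEK293 cells, using 10-point concentration curves and the doubled-conductance definition at 15% activation voltage.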

[3] = molecular target: KCNQ4/KCNQ5 (Homo sapiens) (UniProt Q9NR82+P56696); experiment: Agonist activity at human Kv7.4/Kv7.5 expressed in HEK293 cells assessed as drug concentration that doubles the conductance at voltage leading to 15% channel activation at holding potential of at -80 mV by whole cell patch clamp electrophysiology assay; type: cell-based; procedure, shortened: as §1
[4] = molecular target: Voltage-gated potassium channel, KQT; KCNQ2(Kv7.2)/KCNQ3(Kv7.3) (Homo sapiens) (UniProt O43526+O43525); experiment: Agonist activity at human Kv7.2/Kv7.3 expressed in HEK293 cells assessed as drug concentration that doubles the conductance at voltage leading to 15% channel activation at holding potential of at -80 mV by whole cell patch clamp electrophysiology assay; type: cell-based; procedure, shortened: as §1
[5] = molecular target: Voltage-gated potassium channel KCNQ3/KCNQ5 (Homo sapiens) (UniProt O43525+Q9NR82); experiment: Agonist activity at human Kv7.3/Kv7.5 expressed in HEK293 cells assessed as drug concentration that doubles the conductance at voltage leading to 15% channel activation at holding potential of at -80 mV by whole cell patch clamp electrophysiology assay; type: cell-based; procedure, shortened: as §1
[6] = molecular target: Voltage-gated potassium channel, KQT; KCNQ2(Kv7.2)/KCNQ3(Kv7.3) (Homo sapiens, UniProt O43525+O43526); experiment: Agonist activity at human Kv7.2/Kv7.3 expressed in CHO cells at holding potential of at -85 mV by whole cell patch clamp electrophysiology assay; type: cell-based
Voltage-gated potassium channel, KQT; KCNQ2(Kv7.2)/KCNQ3(Kv7.3), sequence (O43526 whole entry): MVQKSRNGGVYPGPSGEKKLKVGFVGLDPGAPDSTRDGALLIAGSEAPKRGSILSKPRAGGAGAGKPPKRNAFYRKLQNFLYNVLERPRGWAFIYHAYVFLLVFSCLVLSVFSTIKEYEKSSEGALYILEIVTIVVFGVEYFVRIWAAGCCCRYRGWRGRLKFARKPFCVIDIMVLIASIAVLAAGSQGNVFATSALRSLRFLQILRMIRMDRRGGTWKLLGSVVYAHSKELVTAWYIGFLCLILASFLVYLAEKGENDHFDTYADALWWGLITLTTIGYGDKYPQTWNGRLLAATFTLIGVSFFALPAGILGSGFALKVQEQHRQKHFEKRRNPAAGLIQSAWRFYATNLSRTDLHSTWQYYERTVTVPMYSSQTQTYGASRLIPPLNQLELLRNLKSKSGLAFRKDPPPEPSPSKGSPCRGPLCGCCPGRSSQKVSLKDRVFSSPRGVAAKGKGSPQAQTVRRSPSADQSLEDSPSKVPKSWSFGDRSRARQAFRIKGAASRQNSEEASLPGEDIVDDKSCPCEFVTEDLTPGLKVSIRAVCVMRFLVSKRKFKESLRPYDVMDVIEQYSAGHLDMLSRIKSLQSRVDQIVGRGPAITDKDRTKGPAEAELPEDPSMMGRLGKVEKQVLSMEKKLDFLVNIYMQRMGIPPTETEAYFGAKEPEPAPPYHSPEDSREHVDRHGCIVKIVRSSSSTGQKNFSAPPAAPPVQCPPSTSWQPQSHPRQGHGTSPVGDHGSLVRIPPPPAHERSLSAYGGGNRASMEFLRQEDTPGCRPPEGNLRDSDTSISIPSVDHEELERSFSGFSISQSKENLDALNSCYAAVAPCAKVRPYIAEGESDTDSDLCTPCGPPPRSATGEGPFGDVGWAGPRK
Voltage-gated potassium channel, KQT; KCNQ2(Kv7.2)/KCNQ3(Kv7.3), sequence (O43525 whole entry): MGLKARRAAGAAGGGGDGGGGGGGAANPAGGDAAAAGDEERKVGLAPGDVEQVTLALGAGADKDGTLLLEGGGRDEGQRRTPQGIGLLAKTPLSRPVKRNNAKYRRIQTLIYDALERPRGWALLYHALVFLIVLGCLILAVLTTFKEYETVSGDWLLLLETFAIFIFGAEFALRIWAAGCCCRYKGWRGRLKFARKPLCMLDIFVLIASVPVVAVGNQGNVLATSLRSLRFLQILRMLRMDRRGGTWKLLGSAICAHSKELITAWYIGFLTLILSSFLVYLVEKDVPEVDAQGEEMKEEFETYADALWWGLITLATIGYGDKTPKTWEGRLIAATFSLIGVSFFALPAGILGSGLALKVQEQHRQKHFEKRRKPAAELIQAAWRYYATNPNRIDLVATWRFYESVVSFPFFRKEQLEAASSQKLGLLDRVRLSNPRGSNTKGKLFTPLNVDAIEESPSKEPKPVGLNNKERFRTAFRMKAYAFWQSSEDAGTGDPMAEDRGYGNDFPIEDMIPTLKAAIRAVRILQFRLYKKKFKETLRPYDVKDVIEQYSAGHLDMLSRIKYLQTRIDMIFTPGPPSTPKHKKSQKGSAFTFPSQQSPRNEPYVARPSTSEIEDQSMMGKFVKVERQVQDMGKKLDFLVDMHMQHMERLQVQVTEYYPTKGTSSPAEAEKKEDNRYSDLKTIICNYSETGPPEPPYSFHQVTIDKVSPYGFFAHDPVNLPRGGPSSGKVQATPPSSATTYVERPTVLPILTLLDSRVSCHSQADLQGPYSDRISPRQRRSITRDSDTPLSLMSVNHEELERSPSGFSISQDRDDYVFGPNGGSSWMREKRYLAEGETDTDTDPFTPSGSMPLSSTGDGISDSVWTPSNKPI

Compound	EC2 [1]	half-life [2]	Selectivity Index (Homo sapiens)	EC2 [3]	EC2 [4]	EC2 [5]	EC50 [6]
CC(C)OC(=O)Nc1ccc(NCc2ccc(C(F)(F)F)cc2)c(F)c1N	0.19 µM	7.52 h	31	4.98 µM	0.16 µM	0.16 µM	–
CCOC(=O)Nc1ccc(NCc2ccc(C(F)(F)F)c(C#N)n2)c(F)c1N	2.17 µM	–	1.5	2.33 µM	1.6 µM	1.3 µM	–
CCOC(=O)Nc1ccc(NCc2cccc(C(F)(F)F)c2)c(F)c1N	0.4 µM	–	4.7	0.66 µM	0.14 µM	0.2 µM	–
Nc1c(F)c(NCc2ccc(C(F)(F)F)cc2F)cc(F)c1NC(=O)OC1CC1	0.55 µM	–	> 7	> 10 µM	1.47 µM	> 10 µM	–
CCOC(=O)Nc1ccc(NCc2cccc(S(F)(F)(F)(F)F)c2)c(F)c1N	0.65 µM	–	1.8	0.65 µM	0.36 µM	0.21 µM	–
CCOC(=O)Nc1ccc(NCc2ccc(C(F)(F)F)cc2)c(F)c1N	0.1 µM	5.73 h	0.3	0.09 µM	0.26 µM	0.29 µM	–
Nc1c(F)c(NCc2ccc(C(F)(F)F)cc2F)c(F)c(F)c1NC(=O)OC1CC1	> 10 µM	–	–	> 10 µM	> 10 µM	> 10 µM	–
Nc1c(NC(=O)OC2CC2)cc(F)c(NCc2ncc(C(F)(F)F)cc2F)c1F	> 10 µM	–	–	> 10 µM	> 10 µM	> 10 µM	–
Nc1c(NC(=O)OC2CC2)cc(F)c(NCc2ccc(C(F)(F)F)cc2F)c1F	> 10 µM	1.27 h	> 10	> 10 µM	0.93 µM	> 10 µM	–
Nc1c(NC(=O)OC2CC2)ccc(NCc2ccc(C(F)(F)F)cn2)c1F	0.9 µM	–	1.2	0.96 µM	0.79 µM	0.72 µM	–
CCOC(=O)Nc1ccc(NCc2ccc(C(F)(F)F)nc2)c(F)c1N	0.95 µM	6.77 h	2.1	1.27 µM	0.61 µM	0.69 µM	–
Nc1c(NC(=O)OC2CC2)ccc(NCc2ccc(C(F)(F)F)nc2)c1F	1.13 µM	–	1.9	1.36 µM	0.71 µM	0.69 µM	–
Nc1c(NC(=O)OC2CC2)ccc(NCc2ncc(C(F)(F)F)cc2F)c1F	> 10 µM	–	> 7	> 10 µM	1.39 µM	> 10 µM	–
CCOC(=O)Nc1cc(C(F)(F)F)c(NCc2ccc(C(F)(F)F)cc2)c(F)c1N	> 10 µM	–	–	> 10 µM	> 10 µM	> 10 µM	–
CCOC(=O)Nc1ccc(NCc2ccc(F)cc2)nc1N	5.62 µM	–	1.8	3.5 µM	2 µM	1.58 µM	–
CCOC(=O)Nc1ccc(NCc2ccc(C(F)(F)F)cc2F)c(F)c1N	0.11 µM	–	1.7	0.3 µM	0.18 µM	0.34 µM	–
CCOC(=O)Nc1ccc(NCc2ccc(F)cc2)cc1N [EZOGABINE]	–	16.2 h	–	–	0.33 µM	0.34 µM	–
Nc1c(NC(=O)OC2CC2)ccc(NCc2ccc(C(F)(F)F)cc2)c1F	0.38 µM	–	2.5	0.28 µM	0.11 µM	0.23 µM	–
CCOC(=O)Nc1ccc(NCc2ccc(C(F)(F)F)cn2)c(F)c1N	0.85 µM	–	0.9	0.59 µM	0.66 µM	0.79 µM	–
Nc1c(NC(=O)OC2CC2)ccc(NCc2ccc(C(F)(F)F)cc2F)c1F	0.21 µM	–	0.6	0.35 µM	0.59 µM	0.47 µM	–
CCOC(=O)Nc1cc(F)c(NCc2ccc(C(F)(F)F)cc2)cc1N	4.65 µM	–	> 7	> 10 µM	1.26 µM	> 10 µM	–
Nc1c(F)c(NCc2ncc(C(F)(F)F)cc2F)cc(F)c1NC(=O)OC1CC1	> 10 µM	–	> 10	> 10 µM	1 µM	> 10 µM	–
CCOC(=O)Nc1ccc(NCc2ccc(F)cc2)c(F)c1N	–	–	–	–	–	–	600 nM
